The source made the active and inactive calls. No cut-off for these calls is given here. Numbered stars: 1 amine (or outer) side, 2 acyl side, 3 side chain; on linkers, the order of the positions; unused ones are H or OH. Bridge positions count the residues as written; N and C are the ends. Square brackets hold non-standard residues; d marks the D form. Peptide text beside a SMILES is read from it. * marks the point of attachment. Orn(4R-OH,5R-OH) = O=C([C@H](C[C@@H](O)[C@@H](O)N[*:3])N[*:1])[*:2]; hTyr(3S-OH,4S-OH) = N[C@H](C(=O)O)[C@H](O)[C@@H](O)c1ccc(O)cc1; Pro(3S-OH,4S-Me) = C[C@H]1CN[C@H](C(=O)O)[C@H]1O; Palmitoyl = CCCCCCCCCCCCCCCC(=O)*; Hyp = O=C(O)[C@@H]1C[C@@H](O)CN1
Columns and labels:
Saccharomyces cerevisiae [1] = test: Antifungal activity against Saccharomyces cerevisiae MYH 500 assessed as growth inhibition in presence of 80 mM sodium fluoride after 9 hrs; type: functional, organism-based
How it was run: (§1)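 S. cerevisiae growth in liquid medium with amphotericin B over a concentration series, plus a fixed 30 mM or 80 mM of NaF, KCl or NaCl. Cultures were shaken at 30°C for 9 h.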

Saccharomyces cerevisiae [2] = test: Antifungal activity against Saccharomyces cerevisiae MYH 500 assessed as growth inhibition in presence of 30 mM sodium fluoride after 9 hrs; type: functional, organism-based; how it was run: as §1
Saccharomyces cerevisiae [3] = test: Antifungal activity against Saccharomyces cerevisiae MYH 500 assessed as growth inhibition in presence of 80 mM NaCl after 9 hrs; type: functional, organism-based; how it was run: as §1
Saccharomyces cerevisiae [4] = test: Antifungal activity against Saccharomyces cerevisiae MYH 500 assessed as growth inhibition in presence of 30 mM NaCl after 9 hrs; type: functional, organism-based; how it was run: as §1
Saccharomyces cerevisiae [5] = test: Antifungal activity against Saccharomyces cerevisiae MYH 500 assessed as growth inhibition in presence of 80 mM Kcl after 9 hrs; type: functional, organism-based; how it was run: as §1
Saccharomyces cerevisiae [6] = test: Antifungal activity against Saccharomyces cerevisiae MYH 500 at 30 to 70 nM after 48 hrs; type: functional, organism-based
How it was run: (§2)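 S. cerevisiae growth curves in liquid medium over 48 h. Amphotericin B was tested alone or at a fixed 10 nM or 20 nM with a range of sodium fluoride concentrations. Growth was followed as culture density.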

Saccharomyces cerevisiae [7] = test: Antifungal activity against Saccharomyces cerevisiae MYH 500 assessed as growth inhibition at 300 nM after 48 hrs; type: functional, organism-based; how it was run: as §2
Saccharomyces cerevisiae [8] = test: Antifungal activity against Saccharomyces cerevisiae MYH 500 at 10 nM after 48 hrs; type: functional, organism-based; how it was run: as §2
Saccharomyces cerevisiae [9] = test: Potentiation of fluoride-induced antimicrobial effect against Saccharomyces cerevisiae MYH 500 assessed as increase in growth inhibition at 10 nM in presence of 30 to 100 mM sodium fluoride after 48 hrs; type: functional, organism-based; how it was run: as §2
Saccharomyces cerevisiae [10] = test: Potentiation of fluoride-induced antimicrobial effect against Saccharomyces cerevisiae MYH 500 assessed as increase in growth inhibition at 20 nM in presence of 30 to 100 mM sodium fluoride after 48 hrs; type: functional, organism-based; how it was run: as §2
Saccharomyces cerevisiae [11] = test: Potentiation of fluoride-induced antimicrobial effect against Saccharomyces cerevisiae MYH 500 assessed as increase in growth inhibition at 10 nM in presence of 60 mM sodium fluoride after 48 hrs; type: functional, organism-based; how it was run: as §2
Saccharomyces cerevisiae [12] = test: Antifungal activity against Saccharomyces cerevisiae MYH 500 assessed as growth inhibition in presence of 30 mM sodium fluoride after 48 hrs relative to untreated control; type: functional
Saccharomyces cerevisiae [13] = test: Antifungal activity against Saccharomyces cerevisiae MYH 500 assessed as growth inhibition in presence of 80 mM sodium fluoride after 48 hrs relative to untreated control; type: functional
Saccharomyces cerevisiae [14] = test: Antifungal activity against Saccharomyces cerevisiae MYH 500 assessed as growth inhibition in presence of 30 mM Kcl after 9 hrs; type: functional, organism-based; how it was run: as §1
Neurospora crassa [15] = test: Antifungal activity against Neurospora crassa FGSC 2225 assessed as growth inhibition at 300 nM after 24 hrs; type: functional, organism-based
How it was run: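 N. crassa, a filamentous fungus, was grown in liquid medium with amphotericin B for 24 h. Growth was scored visually in tubes, and the lowest concentration showing little or no visible growth was noted.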

Neurospora crassa [16] = test: Antifungal activity against Neurospora crassa FGSC 2225 assessed as growth inhibition in presence of 10 mM sodium fluoride after 24 hrs relative to untreated control; type: functional
How it was run: (§3)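 Filamentous fungus grown in liquid medium tubes with fluoride plus a drug series. Growth was scored visually after 24 h. The endpoint was the lowest concentration tube showing little or no visible growth.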

Neurospora crassa [17] = test: Antifungal activity against Neurospora crassa FGSC 2225 assessed as growth inhibition in presence of 30 mM sodium fluoride after 24 hrs relative to untreated control; type: functional; how it was run: as §3
Aspergillus nidulans [18] = test: Antifungal activity against Aspergillus nidulans ATCC 38163 assessed as growth inhibition in presence of 30 mM sodium fluoride after 24 hrs; type: functional, organism-based
Aspergillus nidulans [19] = test: Antifungal activity against Aspergillus nidulans ATCC 38163 assessed as growth inhibition in presence of 10 mM sodium fluoride after 24 hrs; type: functional, organism-based
Saccharomyces cerevisiae [20] = test: Antifungal activity against Saccharomyces cerevisiae MYH 500 assessed as growth inhibition at 3 mM in presence of 30 mM sodium fluoride after 24 hrs relative to untreated control; type: functional, organism-based
Saccharomyces cerevisiae [21] = test: Antifungal activity against Saccharomyces cerevisiae MYH 500 assessed as growth inhibition at 3 mM in presence of 30 mM sodium fluoride after 48 hrs relative to untreated control; type: functional
Saccharomyces cerevisiae [22] = test: Antifungal activity against Saccharomyces cerevisiae MYH 500 assessed as growth inhibition at 3 mM after 48 hrs; type: functional, organism-based

Cc1cccc(N(C)C(=S)Oc2ccc3ccccc3c2)c1
growth inhibition (GI) (Saccharomyces cerevisiae [1]): inactive | growth inhibition (GI) (Saccharomyces cerevisiae [2]): inactive

CCCCCCCCCCCCCCCC(=O)N[C@H]1C[C@@H](O)[C@@H](O)NC(=O)[C@@H]2[C@@H](O)[C@@H](C)CN2C(=O)[C@H]([C@@H](C)O)NC(=O)[C@H]([C@H](O)[C@@H](O)c2ccc(O)cc2)NC(=O)[C@@H]2C[C@@H](O)CN2C(=O)[C@H]([C@@H](C)O)NC1=O (Palmitoyl-[Orn(4R-OH,5R-OH)]T[Hyp][hTyr(3S-OH,4S-OH)]T[Pro(3S-OH,4S-Me)]; lactam 1-C)
growth inhibition (GI) (Saccharomyces cerevisiae [2]): inactive

CN(C/C=C/C#CC(C)(C)C)Cc1cccc2ccccc12
growth inhibition (GI) (Saccharomyces cerevisiae [1]): inactive | growth inhibition (GI) (Saccharomyces cerevisiae [2]): inactive

NYSTATIN
growth inhibition (GI) (Saccharomyces cerevisiae [1]): Active | growth inhibition (GI) (Saccharomyces cerevisiae [2]): Active

C[C@@H]1[C@H](O)[C@@H](C)/C=C/C=C/C=C/C=C/C=C/C=C/C=C/[C@H](O[C@@H]2O[C@H](C)[C@@H](O)[C@H](N)[C@@H]2O)C[C@@H]2O[C@](O)(C[C@@H](O)C[C@@H](O)[C@H](O)CC[C@@H](O)C[C@@H](O)CC(=O)O[C@H]1C)C[C@H](O)[C@H]2C(=O)O [AMPHOTERICIN B]
growth inhibition (GI) (Saccharomyces cerevisiae [3]): Active | growth inhibition (GI) (Saccharomyces cerevisiae [4]): Active | growth inhibition (GI) (Saccharomyces cerevisiae [5]): Active | Activity (Saccharomyces cerevisiae [6]): inactive | growth inhibition (GI) (Saccharomyces cerevisiae [7]): Active | Activity (Saccharomyces cerevisiae [8]): inactive | growth inhibition (GI) (Saccharomyces cerevisiae [9]): Active | growth inhibition (GI) (Saccharomyces cerevisiae [10]): Active | growth inhibition (GI) (Saccharomyces cerevisiae [11]): Active | fold change (FC) (Saccharomyces cerevisiae [12]): 10 | fold change (FC) (Saccharomyces cerevisiae [13]): 30 | growth inhibition (GI) (Saccharomyces cerevisiae [14]): Active | growth inhibition (GI) (Neurospora crassa [15]): inactive | fold change (FC) (Neurospora crassa [16]): 4 | fold change (FC) (Neurospora crassa [17]): 10 | growth inhibition (GI) (Aspergillus nidulans [18]): Active | growth inhibition (GI) (Aspergillus nidulans [19]): Active

N=C(N)NCCC[C@@H]1NC(=O)[C@H](CCCNC(=N)N)NC(=O)[C@H](CCCNC(=N)N)NC(=O)[C@H](CCCNC(=N)N)NC(=O)[C@H](CCCNC(=N)N)NC(=O)[C@H](CCCNC(=N)N)NC(=O)[C@H](CCCNC(=N)N)NC1=O [NOVEXATIN]
growth inhibition (GI) (Saccharomyces cerevisiae [20]): Active | fold change (FC) (Saccharomyces cerevisiae [21]): >3 | growth inhibition (GI) (Saccharomyces cerevisiae [22]): Active

CCC(C)n1ncn(-c2ccc(N3CCN(c4ccc(OCC5COC(Cn6cncn6)(c6ccc(Cl)cc6Cl)O5)cc4)CC3)cc2)c1=O (centres undefined)
growth inhibition (GI) (Saccharomyces cerevisiae [1]): inactive | growth inhibition (GI) (Saccharomyces cerevisiae [2]): inactive

Reference: ChEMBL document CHEMBL2203216, “Fluoride enhances the activity of fungicides that destabilize cell membranes” (2012)
